pEC50: −log10 of the molar value. Activity calls are given as the source filed them. The rule behind the calls is not given here.
Experiments:
L3.6pl [1] = assay: Decrease in intracellular polyamine level in human L3.6pl cells assessed as putrescine level at 60 uM incubated for 24 hrs by HPLC analysis; assay type: functional, cell-based
Summary of the method: (§1)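 L3.6pl cells incubated 24 h at 37 °C with compound (60 μM) or 0.6% DMSO vehicle; native intracellular polyamines then measured; mean ± SD (n = 3).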

L3.6pl [2] = assay: Decrease in intracellular polyamine level in human L3.6pl cells assessed as spermidine level at 60 uM incubated for 24 hrs by HPLC analysis; assay type: functional, cell-based; summary of the method: as §1
L3.6pl [3] = assay: Inhibition of FUBP1/DNA FUSE region interaction in human […] cells assessed as reduction in c-myc protein level at 20 to 60 uM incubated for 24 hrs by Western blot analysis; assay type: cell-based; details: dose 20-60 µM
Summary of the method: (§2)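 Western blot of L3.6pl cells after 24 h compound treatment with matched DMSO loading; c-Myc, p21 and FUBP1 probed, GAPDH as loading control; at least three independent experiments.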

L3.6pl [4] = assay: Inhibition of FUBP1/DNA FUSE region interaction in human […] cells assessed as increase in p21 protein level at 20 to 60 uM incubated for 24 hrs by Western blot analysis; assay type: cell-based; details: dose 20-60 µM; summary of the method: as §2
L3.6pl [5] = assay: Inhibition of polyamine transport system in human L3.6pl cells assessed as reduction in [3H] spermidine uptake preincubated for 24 hrs followed by [3H]-spermidine addition and measured after 15 mins by scintillation counter method; assay type: cell-based; details: time 24.25 hrs
Summary of the method: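 L3.6pl cells pretreated 24 h with compound, then 3H-Spd added for 15 min; intracellular 3H-Spd measured; mean ± SD (n = 3).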

L3.6pl [6] = assay: Inhibition of polyamine transport system in human L3.6pl cells assessed as reduction in [3H] spermidine uptake preincubated for 72 hrs in presence of DFMO followed by [3H]-spermidine addition and measured after 15 mins by scintillation counter method; assay type: cell-based; details: time 72.25 hrs
Summary of the method: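 L3.6pl cells incubated 72 h with DFMO alone or DFMO plus compound, then 3H-Spd added for 15 min; intracellular 3H-Spd measured; mean ± SD (n = 3).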

[7] = Inhibition of spermidine uptake chinese hamster CHO-K1 cells assessed as decrease in cell growth by measuring cellular ATP content measured after 48 hrs in presence of DFMO and spermidine by ATPlite assay; assay type: functional, cell-based; details: Cricetulus griseus, CHO-K1, 48 h
CHO-K1 [8] = assay: Cytotoxicity against chinese hamster CHO-K1 cells assessed as decrease in cell viability measured after 48 hrs by ATPlite assay; assay type: toxicity, cell-based, Cricetulus griseus; details: cho-k1, 48 h
Summary of the method: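 CHO-K1 cells dosed alone in 384-well format in parallel with Assays 1 and 2; MTC taken as highest concentration giving ≥90% relative growth versus untreated control; typical error ±10% (n = 3).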

L3.6pl [9] = assay: Cytotoxicity against human L3.6pl cells assessed as cell viability measured after 72 hrs by ATPlite assay; assay type: toxicity, cell-based
Summary of the method: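 L3.6pl human pancreatic cancer cells in 96-well format were exposed to compound alone for 72 h. Growth was expressed relative to an untreated control. MTC is the highest concentration with relative growth still >90%. […] Data come from two or more experiments, each run in triplicate (n ≥ 6).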

[10] = Cytotoxicity against human L3.6pl cells assessed as inhibition of cell growth measured after 72 hrs by ATPlite assay; assay type: toxicity, cell-based
L3.6pl [11] = assay: Inhibition of FUBP1/DNA FUSE region interaction in human […] cells assessed as decrease in c-myc mRNA level at 20 to 60 uM incubated for 24 hrs by qRT-PCR analysis; assay type: cell-based; details: dose 20-60 µM
Summary of the method: (§3)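 L3.6pl cells treated 24 h with compound or matched DMSO; p21 and c-Myc mRNA by qRT-PCR, normalized to β-actin; log mean ± SD (n = 2).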

L3.6pl [12] = assay: Inhibition of FUBP1/DNA FUSE region interaction in human […] cells assessed as increase in p21 mRNA level at 20 to 60 uM incubated for 24 hrs by qRT-PCR analysis; assay type: cell-based; details: dose 20-60 µM; summary of the method: as §3
L3.6pl [13] = assay: Inhibition of FUBP1/DNA FUSE region interaction in human […] cells assessed as reduction in c-Myc FUSE DNA pull down at 60 uM incubated for 24 hrs by qRT-PCR analysis; assay type: cell-based
Summary of the method: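 ChIP: L3.6pl cells ± compound (60 μM) 24 h; crosslinked FUBP1–DNA immunoprecipitated with FUBP1 antibody, crosslink reversed, FUSE sequence upstream of c-Myc promoter amplified by qPCR; mean fold change ± SEM (n = 2).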

[14] = biological target: T1, Far upstream element-binding protein 1 (Homo sapiens) (UniProt Q96AE4); assay: Binding affinity to recombinant GST tagged FUBP1 KH3-KH4 domain (unknown origin) assessed as decrease in FUBP1-FUSE DNA bound complex using 5'-IRDye700 tagged TGTATATTCCCTCGGG oligonucleotide as substrate at 30 to 60 uM measured for 30 mins by Gel shift assay relative to control; details: dose 30-60 µM, DDE = dose-dependent effect
T1 sequence (whole entry): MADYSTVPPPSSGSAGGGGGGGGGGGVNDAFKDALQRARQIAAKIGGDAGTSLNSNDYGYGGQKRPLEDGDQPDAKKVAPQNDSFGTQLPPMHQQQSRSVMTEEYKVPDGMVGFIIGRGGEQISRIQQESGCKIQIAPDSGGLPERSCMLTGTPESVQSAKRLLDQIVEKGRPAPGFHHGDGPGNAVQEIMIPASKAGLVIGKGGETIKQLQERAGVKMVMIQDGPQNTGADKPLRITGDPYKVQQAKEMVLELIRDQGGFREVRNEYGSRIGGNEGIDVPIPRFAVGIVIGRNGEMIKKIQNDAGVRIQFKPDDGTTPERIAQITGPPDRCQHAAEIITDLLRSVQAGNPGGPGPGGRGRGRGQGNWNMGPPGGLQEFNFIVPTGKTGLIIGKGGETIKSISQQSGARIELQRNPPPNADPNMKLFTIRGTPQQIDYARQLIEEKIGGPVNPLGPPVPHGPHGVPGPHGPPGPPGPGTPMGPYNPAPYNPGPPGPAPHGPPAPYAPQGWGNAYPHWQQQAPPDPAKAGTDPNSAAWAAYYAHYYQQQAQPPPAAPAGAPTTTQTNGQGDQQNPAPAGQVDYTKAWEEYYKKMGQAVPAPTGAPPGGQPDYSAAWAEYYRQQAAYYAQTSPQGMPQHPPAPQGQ

L3.6pl [15] = assay: Decrease in intracellular polyamine level in human L3.6pl cells assessed as total polyamine level at 60 uM incubated for 24 hrs by HPLC analysis; assay type: functional, cell-based; summary of the method: as §1
L3.6pl [16] = assay: Decrease in intracellular polyamine level in human L3.6pl cells assessed as spermine level at 60 uM incubated for 24 hrs by HPLC analysis; assay type: functional, cell-based; summary of the method: as §1
CHO-K1 [17] = assay: Inhibition of spermidine uptake in chinese hamster CHO-K1 cells assessed as decrease in cell growth by measuring cellular ATP content measured after 48 hrs in presence of DFMO and spermidine by ATPlite assay; details: Cricetulus griseus, CHO-K1, 48 h
L3.6pl [18] = assay: Inhibition of polyamine uptake in human L3.6pl cells assessed as inhibition of Ant44-induced toxicity by measuring cellular ATP content at MTC measured after 72 hrs in presence of Ant44 by ATPlite assay; assay type: functional
Summary of the method: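 L3.6pl cells, Ant44 challenge over 72 h, compound dosed up to its MTC; ECx = percentage effect at the MTC on scale from Ant44-only (50% growth) to untreated (100%); average of ≥2 experiments in triplicate (n ≥ 6).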

[19] = Inhibition of spermidine uptake in human L3.6pl cells assessed as inhibition of cell growth by measuring cellular ATP content at MTC measured after 72 hrs in presence of DFMO and spermidine by ATPlite assay; assay type: functional
Summary of the method: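 L3.6pl cells with DFMO and spermidine over 72 h, compound dosed up to its MTC; ECx = percentage effect at the MTC on scale between DFMO-only (50%) and DFMO + Spd (100%) controls; average of ≥2 experiments in triplicate (n ≥ 6).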

| SMILES | Activity (L3.6pl [1]) | Activity (L3.6pl [2]) | pEC50 [7] | MTC (CHO-K1 [8]) [µM] | MTC (L3.6pl [9]) [µM] | IC50 at 72 h [10] [µM] | pEC50 (CHO-K1 [17]) | further results |
| --- | --- | --- | --- | --- | --- | --- | --- | --- |
| NCCCC(N)(C(=O)O)C(F)F (stereo not drawn) | Active | Active |  |  |  |  |  |  |
| COc1ccc(-c2cc(C(F)(F)F)n3nc(-c4cccs4)cc3n2)cc1OC |  |  |  |  |  |  |  | inhibition (L3.6pl [3]): Active; inhibition (L3.6pl [4]): Active |
| CNCCCCNCCCCNCc1cc(CNCCCCNCCCCNC)cc(CNCCCCNCCCCNC)c1 |  |  |  |  |  |  |  | inhibition (L3.6pl [5]): Active; inhibition (L3.6pl [6]): Active |
| COc1ccc(C(=O)Nc2ccc(N3CCN(c4cc(Cl)ccc4C)CC3)cc2C(=O)O)cc1 | Active | Active | < 4.40 | 13 | 8 | 16.8 | 5.10 | inhibition (L3.6pl [3]; DDE = dose-dependent effect): Dde; inhibition (L3.6pl [4]; DDE = dose-dependent effect): Dde; inhibition (L3.6pl [11]): Active; inhibition (L3.6pl [12]): Active; inhibition (L3.6pl [13]): Active; Activity [14]: Dde; Activity (L3.6pl [15]): Active; Activity (L3.6pl [16]): Active |
| COc1ccc(C(=O)Nc2ccc(N3CCN(c4ccccc4OC)CC3)cc2C(=O)O)cc1 |  |  | 5.05 | > 40 | 6 | 13.3 | 4.59 | inhibition (INH) (L3.6pl [18]): 25%; inhibition (INH) [19]: 8% |

Source: ChEMBL document CHEMBL5150043, “Discovery of Anthranilic Acid Derivatives as Difluoromethylornithine Adjunct Agents That Inhibit Far Upstream Element Binding Protein 1 (FUBP1) Function” (J Med Chem, 2022)
